Source: PubChem BioAssay
HEK293 NFkB inh – lowers PMA/ionomycin-induced NF-kB signal in HEK293 cells | AID 465 | 62,000 tested, 0.21% active | HEK-293 NF-kB luciferase reporter, luminescence | inhibition, % at 3 µM;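 active means inhibition above the mean of all tested compounds plus 3 SD, cut at about 40% in these data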
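Signal: luciferase luminescence; Material: HEK-293 cells with stable firefly luciferase reporter driven by four HIV NF-kB elements; Probe or stimulus: PMA with ionomycin; Replication: tested once; Times: 1 h compound pretreatment, then 16 h stimulation at 37 °C, 5% CO2; Benchmarks: DMSO and 10 µM reference inhibitor; Evaluation: per-plate % inhibition versus controls.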
hDAT+cocaine – modulates human dopamine transporter uptake under cocaine; AID 449768; 110,000 tested, 1.3% active; B-score at 10 µM; Q01959; LLC-PK1 hDAT cells, [14C]-dopamine uptake with cocaine IC80; actives deviate in either direction;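 active means Z score or B-score, a plate-position-corrected score, falls beyond the plate's 99.7% confidence bounds, in either direction; inactive means both scores lie inside the 99.7% bounds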
BAP1 inh – inhibitors of human BAP1 deubiquitinase; Q92560; recombinant BAP1, Ub-AMC hydrolysis fluorescence kinetic; stronger effect = lower value; calls only at 20 µM; 72,000 tested, 0.48% active; AID 436;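 active means activity remaining at or below 50% of control, provided the compound also passes the data quality filters; inactive means the rest, including low values that fail the filters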
Target sequence (Q92560 whole entry, looked up): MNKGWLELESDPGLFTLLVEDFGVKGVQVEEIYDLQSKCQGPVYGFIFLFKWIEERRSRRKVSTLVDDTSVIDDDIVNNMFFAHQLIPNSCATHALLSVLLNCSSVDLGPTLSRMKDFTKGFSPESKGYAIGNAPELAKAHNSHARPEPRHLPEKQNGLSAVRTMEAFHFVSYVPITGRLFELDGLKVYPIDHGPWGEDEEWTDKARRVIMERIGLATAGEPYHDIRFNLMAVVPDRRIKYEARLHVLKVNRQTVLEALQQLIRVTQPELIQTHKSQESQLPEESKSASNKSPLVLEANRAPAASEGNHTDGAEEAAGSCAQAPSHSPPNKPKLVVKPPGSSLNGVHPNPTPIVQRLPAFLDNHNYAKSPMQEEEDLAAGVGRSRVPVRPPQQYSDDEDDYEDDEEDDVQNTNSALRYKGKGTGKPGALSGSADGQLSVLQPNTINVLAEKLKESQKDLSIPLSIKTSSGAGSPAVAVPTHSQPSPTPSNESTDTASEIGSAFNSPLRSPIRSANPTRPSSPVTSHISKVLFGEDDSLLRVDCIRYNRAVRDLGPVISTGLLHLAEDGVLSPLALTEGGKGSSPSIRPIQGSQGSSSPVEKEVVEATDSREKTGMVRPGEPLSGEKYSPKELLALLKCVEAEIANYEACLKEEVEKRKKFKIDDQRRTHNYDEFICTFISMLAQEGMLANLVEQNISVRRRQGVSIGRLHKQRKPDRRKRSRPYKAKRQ
M1 ag – agonists of M1 muscarinic receptor | CHO-M1 cells, Fluo-4 calcium fluorescence, agonist mode; stronger effect = higher value | B-score at 10 µM | 64,000 tested, 3% active | AID 626;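 active means fluorescence rise, raw or as B-score row- and column-corrected plate score, outside the 99.7% band of its plate's samples, either direction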
M1 antag – M1 muscarinic receptor (rat) antagonism; P08482; CHO-M1 cells, Fluo-4 calcium, ACh EC80 antagonist mode; stronger effect = lower value; B-score at 10 µM; 64,000 tested, 3.4% active;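 active means calcium fluorescence response, raw or row-and-column corrected B-score, differing from the plate sample mean either way at a set confidence level, mostly lower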
D1 allo mod – D1 dopamine receptor (human) allosteric modulation; P21728; HEK293 D1, CRE-luciferase, dopamine EC30 potentiation; actives deviate in either direction; B-score at 10 µM; 58,000 tested, 5.9% active;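 active means luminescence count or its row- and column-corrected plate score outside the 99.7% band of the plate's sample wells, on either side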
M1 ag confirm – confirmation of rat M1 muscarinic receptor agonists; shares compounds with M1 ag; CHO-M1 cells, Fluo-4 calcium fluorescence, agonist mode; actives lie on both sides; fluorescence change (max-min) at 10 µM; 1,700 tested, 19% active;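 active means fluorescence change differs from the solvent-only DMSO control mean at a set confidence level in both duplicate runs; inconclusive means differs from solvent-only control mean in just one of two runs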;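 further: an EC20 dose of acetylcholine follows compound addition during the same imaging run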
M4 agonist ctr – activates rat M4 receptor in counter-screen for M1 agonists; 1,700 tested, 9% active; fluorescence change (max-min) at 10 µM; CHO M4/Gqi5 cells, Fluo-4 calcium fluorescence, agonist mode; actives lie on both sides; shares compounds with M1 ag; AID 1741;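 active means fluorescence change differing from the plate's solvent-only control wells at 99.7% confidence in both duplicates, whether higher or lower; inconclusive means differs from solvent controls in only one of two duplicates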
Hits are given with their value; - = inactive; ? = inconclusive; . = not tested or not shown. A selection: hits, their analogues and other compounds. The true share with any hit is near 7.2%.

SMILES	HEK293 NFkB inh	hDAT+cocaine	BAP1 inh	M1 ag	M1 antag	D1 allo mod	M1 ag confirm	M4 agonist ctr
Cc1cc2c(c(=O)o1)C1(C(=O)N(CC(=O)O)c3ccccc31)C(C#N)=C(N)O2 (stereo not given)	-	-	-	18	-	-	60	-
CCN(CC)S(=O)(=O)c1cc(C(=O)Nc2ccccc2OC)ccc1C	.	.	-	.	.	.	.	.
CC(=O)Nc1nc2n(n1)C(c1ccc(F)cc1)C=C(c1ccccc1)N2 (stereo not given)	-	-	-	7.6	-	-	119	93
O=C(O)c1ccc(S(=O)(=O)NC2CCCc3ccccc32)cc1 (stereo not given)	-	-	-	2.9	-	-	?	?
COC(=O)c1ccc(OC)c(CSc2nnc(COc3cccc(C)c3)o2)c1	-	-	-	-	-	-	.	.
Cc1cc(S(=O)(=O)NCC(=O)O)ccc1F	-	-	-	4.95	-	.	-	-
COC(=O)c1ccccc1NC(=O)c1sc(N)nc1C	-	-	-	-	-	.	.	.
CCOC(=O)c1c(C)oc2cc(Br)c(OC(=O)c3ccco3)cc12	.	.	-	.	.	.	.	.
Cc1ccsc1C1C=C(c2cccc(Br)c2)Nc2ncnn21 (stereo not given)	-	-	-	34	-	-	836	793
CCc1c(C)c2ccc(O)c(CN(C)C)c2oc1=O	-	-	.	-	-	.	.	.
CCOC(=O)C1=C(C)NC(C)=C(C(=O)OCC)C1c1ccc(OC)cc1	-	-	.	1.9	-	.	-	-
N#Cc1cccc(NC(=O)Nc2cccs2)c1	-	-	-	11.2	-	-	-	-
Cc1ccc2[nH]c(=O)c(CN(CCc3ccccc3)C(=O)N3CCOCC3)cc2c1	-	-	-	14	-	-	-	?
CC(=O)c1c(OC(=O)c2cccc(Br)c2)c2ccccc2n1C	.	.	-	.	.	.	.	.
Cn1c(CCNC(=O)c2ccco2)nc2cc(NS(=O)(=O)c3ccccc3)ccc21	-	-	-	32	-	-	?	-
c1ccc(-c2nc(NCCCN3CCOCC3)c3ccccc3n2)cc1	-	-	-	2.6	-	-	-	-
COCCn1c(N)c(C(=O)NCC2CCCO2)c2nc3ccccc3nc21 (stereo not given)	.	-	.	7.8	-	-	-26	?
O=C1CSC(c2cccc([N+](=O)[O-])c2)N1c1ccc(Oc2ccc(Cl)cc2)cc1 (stereo not given)	.	.	-	.	.	.	.	.
Cc1cc(=O)oc2cc(OCC(=O)OCc3nnc(-c4ccccc4)o3)ccc12	-	-	-	37	-	-	-	-
Cc1cc(Cl)ccc1OCc1nc(-c2ccc(O)cc2)n[nH]1	-	.	-	4.4	-	-	-	-
CCOC(=O)C1=C(CS(=O)(=O)c2ccccc2)NC(=O)NC1c1ccccc1 (stereo not given)	-	-	-	4.3	-	-	?	?
CC(C)=C1C2C=CC1C1C(=O)N(c3ccc(Cl)cc3[N+](=O)[O-])C(=O)C21 (stereo not given)	.	.	-	.	.	.	.	.
CSc1nc2ccc(S(=O)(=O)Nc3c(C)n(C)n(-c4ccccc4)c3=O)cc2s1	-	-	-	6.1	-2.8	-	?	-
CCOC(=O)N1C(=O)c2cc(OC)ccc2S1(=O)=O	-	-	-	3.19	-	-	?	?
COc1cccc(C2C3CN(C)CC=C3C(C#N)=C(N)C2(C#N)C#N)c1OC (stereo not given)	-	-	.	87	-	-	651	605
SMILES	HEK293 NFkB inh	hDAT+cocaine	BAP1 inh	M1 ag	M1 antag	D1 allo mod	M1 ag confirm	M4 agonist ctr
CCc1ccccc1NS(=O)(=O)c1ccc(SC)cc1	-	-	-	3.3	-	-	-	-
CC(=O)N1CCc2cc(S(=O)(=O)NCCCOC(C)C)ccc21	-	-	-	-2.1	-	.	-	?
COc1ccc(-n2c(SCC(N)=O)nnc2-c2ccc(NS(=O)(=O)c3ccc(C)cc3)cc2)cc1	.	-	.	.	.	.	.	.
CCn1c(=O)cc(OCC(=O)NCCCN2CC(C)CC(C)C2)c2ccccc21 (stereo not given)	-	-	-	2.2	-	-	?	?
COc1ccccc1NC(=O)CN1CCC(n2nnc3cc(F)ccc32)CC1	-	-	-	-	-	-	.	.
Cc1onc(-c2ccccc2Cl)c1C(=O)Nc1ccc(CN2CCCC2)cc1	-	-	-	-	-	-	.	.
O=C(Nc1ccccc1)Nc1ccc(S(=O)(=O)N2CCCCC2)cc1	-	-	-	3.5	-	-	-	-
COc1cccc(C(=O)Nc2c3c(nn2-c2ccc(C)cc2)CSC3)c1OC	.	.	-	.	.	.	.	.
NNC(=O)c1cc2c(s1)CCCCCC2	.	-	.	.	.	.	.	.
COc1cccc(-c2ccc(-c3noc(-c4cccs4)n3)c(OC)n2)c1	.	-	.	.	.	.	.	.
CC1CCc2c(sc(N)c2C(=O)Nc2cccc(Cl)c2)C1 (stereo not given)	.	.	-	.	.	.	.	.
CC1CCCCC1NC(=O)CSc1nnc(CN2CCOCC2)n1C (stereo not given)	-	-	-	12.5	-	-	-	-
Cc1cc([N+](=O)[O-])cc2sc(NC(=O)C3CCCCC3)nc12	.	.	-	.	.	.	.	.
Cn1nc(CC(=O)NCc2ccc(C(F)(F)F)cc2)c2ccccc2c1=O	.	-	.	.	.	.	.	.
CC(C)[C@H](CO)Nc1nc(Nc2ccc(Cl)c(C(=O)O)c2)c2ncn(C(C)C)c2n1	.	-	.	.	.	.	.	.
COc1ccc(-n2nc3c(c2NC(=O)c2cc(OC)c(OC)c(OC)c2)CSC3)cc1	.	.	-	.	.	.	.	.
O=[N+]([O-])c1ccccc1Oc1nc(-c2ccccc2)c2cc(Cl)ccc2n1	.	.	-	.	.	.	.	.
O=S(=O)(c1ccc(F)cc1)N1CCC(N2CCCCCC2)CC1	.	-	.	.	.	.	.	.
Cc1ccc(NC(=O)CSc2nnc(Cc3cccn3C)n2-c2ccc(F)cc2)c(C)c1	-	-	-	-	-	-	.	.
O=C(Nc1cccc(S(=O)(=O)c2cccc(NC(=O)C3CC3)c2)c1)C1CC1	-	-	-	2.8	-	-	-	-
Cc1ccc(OCC(=O)c2cc(C)c(O)cc2O)cc1	.	.	-	.	.	.	.	.
COc1cc([C@@H]2[C@H]3CN(C)CC=C3C(C#N)=C(N)C2(C#N)C#N)cc2c1OCO2	.	-	-	6.65	-	.	-	-
CCCCCn1c2ccccc2c2nc3ccccc3nc21	.	.	-	.	.	.	.	.
CC(=O)N1CCN(c2ccc(Nc3ncnc4c3oc3ccccc34)cc2)CC1	-	-	-	8.9	-	-	-	?
